According to ChEMBL document CHEMBL3992541, “Combined treatment with zingerone and its novel derivative synergistically inhibits TGF-β1 induced epithelial-mesenchymal transition, migration and invasion of human hepatocellular carcinoma cells” (2017):
Active and inactive are the calls of the source. No cut-off for these calls is given here.

What was measured:
[1] = tested on: SNU-182; assay: Growth inhibition of human SNU182 cells at <50 uM in presence of (E)-1-(9-Ethyl-9H-carbazol-3-yl)-5-(4-hydroxy-3-methoxyphenyl)pent-1-en-3-one after 48 hrs by CCK8 assay; type: functional, cell-based
[2] = tested on: SNU-182; assay: Inhibition of TGFbeta1-induced epithelial-mesenchymal transition in human SNU182 cells assessed as reduction in MMP2 mRNA expression at 40 uM preincubated for 2 hrs followed by TGFbeta1 addition measured after 48 hrs by qRT-PCR method; type: functional, cell-based
Summary of the method: (§1)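 SNU182 cells pretreated 2 h with single agents (12.5 or 40 µM) or the mixture (20 or 40 µM), then TGF-β 5 ng/ml for 48 h. MMP-2 and MMP-9 mRNA measured by RT-PCR with densitometry and by qRT-PCR, fold change by the 2^-ΔΔCt method. Mean±SD of triplicates.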

[3] = tested on: SNU-182; assay: (§2) Inhibition of TGFbeta1-induced epithelial-mesenchymal transition in human SNU182 cells assessed as reduction in MMP9 mRNA expression preincubated for 2 hrs followed by TGFbeta1 addition measured after 48 hrs in presence of (E)-1-(9-Ethyl-9H-carbazol-3-yl)-5-(4-hydroxy-3-methoxyphenyl)pent-1-en-3-one by qRT-PCR method; type: functional, cell-based; summary of the method: as §1
[4] = tested on: SNU-182; assay: Inhibition of TGFbeta1-induced epithelial-mesenchymal transition in human SNU182 cells assessed as reduction in MMP9 mRNA expression at 40 uM preincubated for 2 hrs followed by TGFbeta1 addition measured after 48 hrs by qRT-PCR method; type: functional, cell-based; summary of the method: as §1
[5] = tested on: SNU-182; assay: Inhibition of TGFbeta1-induced epithelial-mesenchymal transition in human SNU182 cells assessed as reduction in mesenchymal phenotype preincubated for 2 hrs followed by TGFbeta1 addition measured after 48 hrs in presence of (E)-1-(9-Ethyl-9H-carbazol-3-yl)-5-(4-hydroxy-3-methoxyphenyl)pent-1-en-3-one; type: functional, cell-based
Summary of the method: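 Cells preincubated 2 h in serum-free medium with the mixture (20 and 40 µM), then treated with TGF-β1 5 ng/ml for 48 h. Morphology (spindle-like, elongated shape, scattering) assessed by microscopy.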

[6] = organism: Homo sapiens; assay: Inhibition of TGFbeta1-induced NF-kB nuclear translocation in human SNU182 cells preincubated for 2 hrs followed by TGFbeta1 addition measured after 12 hrs in presence of (E)-1-(9-Ethyl-9H-carbazol-3-yl)-5-(4-hydroxy-3-methoxyphenyl)pent-1-en-3-one by Western blot method; type: cell-based
Summary of the method: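 Mixture added to SNU182 cells for 2 h before TGF-β1 for 12 h. Cytosolic and nuclear fractions analysed by Western blot for NF-κB, with COX4 as cytosolic and Lamin B1 as nuclear marker.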

[7] = tested on: SNU-182; assay: Inhibition of TGFbeta1-induced epithelial-mesenchymal transition in human SNU182 cells assessed as reduction in upregulation of Snail expression at 40 uM preincubated for 2 hrs followed by TGFbeta1 addition measured after 48 hrs by Western blot method; type: functional, cell-based
Summary of the method: (§3)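 SNU182 cells pretreated 2 h with single agents (12.5 or 40 µM) or the mixture (20 and 40 µM), then stimulated with TGF-β1 5 ng/ml for 48 h. E-cadherin and Snail protein detected by Western blot, with GAPDH as loading control.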

[8] = organism: Homo sapiens; assay: Inhibition of TGFbeta1-induced NF-kB binding activity in human SNU182 cells at 20 to 40 uM measured after 48 hrs in presence of (E)-1-(9-Ethyl-9H-carbazol-3-yl)-5-(4-hydroxy-3-methoxyphenyl)pent-1-en-3-one by luciferase reporter gene assay; type: cell-based
Summary of the method: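 Cells transfected with pGL4.32-NF-κB-RE-Luc or empty pGL4.32, then treated with the mixture and/or TGF-β1. Luciferase reporter activity read. Mean±SD of triplicates.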

[9] = tested on: SNU-182; assay: as §2, with “downregulation of E-cadherin” for “MMP9 mRNA”, “Western blot” for “qRT-PCR”; type: functional, cell-based; summary of the method: as §3
[10] = biological target: Mothers against decapentaplegic homolog 2 (Homo sapiens) (UniProt Q15796); assay: Inhibition of TGFbeta1-induced SMAD2 phosphorylation in human SNU182 cells at 20 to 40 uM preincubated for 2 hrs followed by TGFbeta1 addition measured after 48 hrs in presence of zingerone by Western blot method; type: cell-based
Summary of the method: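 SNU182 cells given the mixture (20 and 40 µM) for 2 h, then TGF-β1 5 ng/ml for 48 h. Smad2/3 phosphorylation by Western blot, with total Smad2/3 as loading control.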

[11] = tested on: SNU-182; assay: Growth inhibition of human SNU182 cells assessed as cell growth at 50 uM after 48 hrs by CCK8 assay relative to control; type: functional; conditions: SNU-182, 48 h, read-out: Activity
[12] = tested on: SNU-182; assay: Inhibition of TGFbeta1-induced epithelial-mesenchymal transition in human SNU182 cells assessed as reduction in MMP2 activity measured after 48 hrs in presence of zingerone by gelatin zymography assay; type: functional, cell-based
Summary of the method: (§4)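 Cells serum-starved overnight in 0.2% FBS medium, then left untreated or given TGF-β 5 ng/ml and/or the mixture for 48 h. MMP-2 and MMP-9 activity in conditioned medium determined by gelatin zymography.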

[13] = biological target: Transcription factor Jun (Homo sapiens) (UniProt P05412); assay: Inhibition of TGFbeta1-induced AP-1 binding activity in human SNU182 cells at 20 to 40 uM measured after 48 hrs in presence of zingerone by luciferase reporter gene assay; type: cell-based
Summary of the method: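 SNU182 transfected with pGL4.44-AP-1-RE-Luc or empty pGL4.44, pretreated with the mixture (20 and 40 µM), then stimulated with TGF-β1 or DMSO. Luciferase reporter activity read. Mean±SD of triplicates.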

[14] = tested on: SNU-182; assay: Growth inhibition of human SNU182 cells assessed as cell survival at 12.5 uM after 48 hrs by CCK8 assay relative to control; type: functional; conditions: SNU-182, 48 h, read-out: Survival
Summary of the method: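 SNU182 human hepatocellular carcinoma cells were exposed to compound at 6.25, 12.5, 25, 50 and 100 µM in serum-free DMEM for 48 h. Viability was read by CCK-8, where WST-8 is reduced by cellular dehydrogenases to a soluble formazan, and expressed as survival relative to vehicle control. Values are mean±SD of triplicates.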

[15] = tested on: SNU-182; assay: Inhibition of TGFbeta1-induced epithelial-mesenchymal transition in human SNU182 cells assessed as reduction in MMP9 activity measured after 48 hrs in presence of zingerone by gelatin zymography assay; type: functional, cell-based; summary of the method: as §4
[16] = tested on: SNU-182; assay: Growth inhibition of human SNU182 cells at <50 uM in presence of zingerone after 48 hrs by CCK8 assay; type: functional, cell-based
[17] = tested on: SNU-182; assay: Inhibition of TGFbeta1-induced invasion in human SNU182 cells at 40 uM measured after 48 hrs in presence of zingerone by microscopic method; type: functional, cell-based
Summary of the method: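 Matrigel invasion chamber: SNU182 cells in the inner chamber received TGF-β1 with or without the mixture for 48 h. Cells on the lower surface stained, imaged at 200×, and counted. Mean±SD of triplicates.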

[18] = tested on: SNU-182; assay: Growth inhibition of human SNU182 cells after 48 hrs by CCK8 assay; type: functional, cell-based
[19] = tested on: SNU-182; assay: Inhibition of TGFbeta1-induced migration in human SNU182 cells at 40 uM measured after 48 hrs in presence of zingerone by wound healing assay; type: functional, cell-based
Summary of the method: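 Wound healing: SNU182 monolayers at about 90% confluence scratched with a pipette tip and washed. Medium with TGF-β1, with or without 40 µM mixture, then added. Wound imaged at 0 and 48 h; relative motility from cell surface area. Mean±SD of triplicates.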

Transcription factor Jun (Homo sapiens), sequence (P05412 whole entry): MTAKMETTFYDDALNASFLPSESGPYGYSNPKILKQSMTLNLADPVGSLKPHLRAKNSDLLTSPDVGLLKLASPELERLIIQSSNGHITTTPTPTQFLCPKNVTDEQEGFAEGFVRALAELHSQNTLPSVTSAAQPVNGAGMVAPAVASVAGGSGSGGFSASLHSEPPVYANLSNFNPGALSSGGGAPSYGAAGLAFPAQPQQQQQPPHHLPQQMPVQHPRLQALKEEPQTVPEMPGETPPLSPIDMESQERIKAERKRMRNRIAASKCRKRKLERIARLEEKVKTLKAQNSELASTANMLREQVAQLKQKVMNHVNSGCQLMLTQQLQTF
Mothers against decapentaplegic homolog 2 (Homo sapiens), sequence (Q15796 whole entry): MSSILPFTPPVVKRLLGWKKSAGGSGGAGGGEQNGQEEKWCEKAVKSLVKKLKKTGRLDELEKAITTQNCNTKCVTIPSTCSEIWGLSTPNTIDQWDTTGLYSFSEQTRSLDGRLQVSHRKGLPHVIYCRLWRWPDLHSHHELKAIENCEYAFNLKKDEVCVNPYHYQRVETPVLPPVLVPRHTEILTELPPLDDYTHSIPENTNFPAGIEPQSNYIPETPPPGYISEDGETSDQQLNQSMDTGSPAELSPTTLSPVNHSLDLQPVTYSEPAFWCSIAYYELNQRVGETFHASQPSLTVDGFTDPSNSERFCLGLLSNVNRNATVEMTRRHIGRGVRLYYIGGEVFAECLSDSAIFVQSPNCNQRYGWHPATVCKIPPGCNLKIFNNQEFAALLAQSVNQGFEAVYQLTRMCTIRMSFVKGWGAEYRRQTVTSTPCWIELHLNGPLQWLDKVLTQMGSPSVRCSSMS

Structure (SMILES) | growth inhibition (GI) [1] | inhibition [2] | inhibition [3] | inhibition [4] | inhibition [5] | inhibition [6] | inhibition [7] | inhibition [8] | inhibition [9] | inhibition [10] | growth at 50 µM [11] [%] | inhibition [12] | inhibition [13] | viability at 12.5 µM [14] [%] | inhibition [15] | growth inhibition (GI) [16] | inhibition [17] | growth inhibition (GI) [18] | inhibition [19]
COc1cc(CCC(C)=O)ccc1O | inactive | inactive | Dose-dependent effect | inactive | Dose-dependent effect | Dose-dependent effect | inactive | Active | Dose-dependent effect |  |  |  |  |  |  |  |  |  | 
CCn1c2ccccc2c2cc(/C=C/C(=O)CCc3ccc(O)c(OC)c3)ccc21 |  |  |  |  |  |  |  |  |  | Active | 40 | Active | Active | > 90 | Active | inactive | Active | Dose-dependent effect | Active
